From PubChem
TAAR1 antag – antagonists of human TAAR1 | CHO RD-HGA16 TAAR1, Fluo-8 calcium fluorescence, antagonist | 1.5% of 360,000 active | inhibition, % at 3 µM | Q96RJ0;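 active means inhibition above a per-plate cutoff, the mean inhibition of test compounds on that plate plus 3 SD, cut at about 49% in these data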;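 further: 0% = DMSO plus EC80 beta-PEA response and 100% = DMSO alone without agonist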
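Test system: hTAAR1-expressing CHO RD-HGA16 cells, Gα16-coupled; Probe or stimulus: EC80 β-phenethylamine stimulus; Compound dosing: single nominal final test compound concentration of 3 µM; Timing: 140 s kinetic read after compound, 140 s after agonist; Signal: Fluo-8 calcium-sensitive fluorescence; Measure: % inhibition of agonist calcium response; Controls: DMSO and EC80 PEA controls.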
OXTR ag – activates the human oxytocin receptor; 0.32% of 320,000 active; P30559; activation, % at 3 µM; CHO-OTR cells, Fluo-8 calcium fluorescence; normalized: DMSO 0%, oxytocin 100%; AID 2435;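 active means activation above the mean of all tested compounds plus 3 SD, cutoff set per screening run, cut at about 20% in these data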;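 further: peak over basal fluorescence ratio from a 100 s FLIPR kinetic read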
Target sequence (P30559 whole entry, looked up): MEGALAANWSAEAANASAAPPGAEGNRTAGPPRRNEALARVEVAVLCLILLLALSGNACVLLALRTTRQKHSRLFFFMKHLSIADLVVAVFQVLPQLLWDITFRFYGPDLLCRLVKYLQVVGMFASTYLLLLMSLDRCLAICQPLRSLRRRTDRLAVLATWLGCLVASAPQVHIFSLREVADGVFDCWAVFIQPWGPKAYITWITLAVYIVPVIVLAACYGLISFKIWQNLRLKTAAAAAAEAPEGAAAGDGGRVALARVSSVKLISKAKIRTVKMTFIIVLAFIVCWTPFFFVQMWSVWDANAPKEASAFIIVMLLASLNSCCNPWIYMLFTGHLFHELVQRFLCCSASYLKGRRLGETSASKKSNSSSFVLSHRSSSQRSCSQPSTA
OXTR potentiate – human OXTR potentiation; CHO-OTR cells, Fluo-8 calcium fluorescence, potentiator mode; 0% = oxytocin EC15, 100% = EC100; activation, % at 3 µM; AID 2445; 0.061% of 320,000 active;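 active means activation above that plate's cutoff, the mean activation of tested compounds plus 3 SD, cut at about 6.6% in these data, passing the limit was not always enough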;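 further: 100% uses oxytocin at 75 nM as the full agonist control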
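Assay system: CHO-OTR cells, human receptor / Also added: oxytocin at about EC15, sub-maximal agonist stimulus / Dosing: single dose, 3.0 µM nominal final compound concentration / Incubation: 6 min pre-incubation, 100 s read / Technique: Fluo-8 calcium dye fluorescence / Read-out: % activation vs EC15 and EC100 oxytocin / Benchmarks: EC15 oxytocin low, 75 nM oxytocin high / Replicates: singlicate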
V1R ag counter – activates human V1a receptor in oxytocin agonist counter-screen. P37288. CHO-V1R cells, Fluo-8 calcium fluorescence, agonist mode; 0% DMSO, 100% 3 nM vasopressin. AID 2797. activation, % at 3 µM. 0.25% of 320,000 active;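 active means activation above the mean activation of all tested compounds plus 3 SD, per screening run, cut at about 20% in these data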;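 further: signal is peak over basal fluorescence ratio across a 100 second FLIPR read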
Target sequence (P37288 whole entry, looked up): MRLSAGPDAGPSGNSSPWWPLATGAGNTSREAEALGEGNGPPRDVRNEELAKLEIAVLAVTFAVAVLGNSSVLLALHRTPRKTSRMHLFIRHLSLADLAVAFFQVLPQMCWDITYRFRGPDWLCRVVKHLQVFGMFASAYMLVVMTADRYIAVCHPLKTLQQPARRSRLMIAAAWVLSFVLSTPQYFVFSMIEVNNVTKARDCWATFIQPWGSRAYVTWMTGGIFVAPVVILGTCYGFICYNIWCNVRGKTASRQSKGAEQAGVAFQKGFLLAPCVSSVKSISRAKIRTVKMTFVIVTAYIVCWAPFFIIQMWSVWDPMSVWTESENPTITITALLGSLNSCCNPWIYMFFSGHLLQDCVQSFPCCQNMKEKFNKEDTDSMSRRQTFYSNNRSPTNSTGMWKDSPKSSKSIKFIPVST
TAAR1 ag – agonists of human TAAR1. activation, % at 3 µM. AID 624467. 0.99% of 360,000 active. Q96RJ0. CHO RD-HGA16 TAAR1, Fluo-8 calcium fluorescence; vehicle wells 0%, saturating PEA agonist 100%;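 active means activation above the mean activation of all test compounds in the run plus 3 SD, cut at about 38% in these data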
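Test system: RD-HGA16 (CHO) cells co-expressing Gα16 and hTAAR1; dosing: one-point dosing at 3 µM (nominal); timing: 17-24 h seeding, 75 min 37 °C dye, 30 min RT; signal: kinetic Fluo-8 calcium fluorescence; read-out basis: % activation relative to PEA EC100 response; controls: DMSO and PEA EC100; replicates: n 1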
nonsel antag count – nonselective antagonist in TAAR1 antagonist counter-screen | shares compounds with TAAR1 antag | counterscreen cell line, calcium fluorescence, antagonist mode | inhibition, % at 3 µM | 77% of 2,400 active | AID 651780; in the data active means inhibition above about 22%;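 further: CHO-Ga16 host cells stimulated with ATP at an EC80 level; 0% = agonist EC80 plus vehicle and 100% = vehicle without agonist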
TAAR1 antag conf – human TAAR1 antagonism, confirmed | inhibition, % at 3 µM | TAAR1-expressing cells, fluorescence antagonist read-out | shares compounds with TAAR1 antag | 40% of 2,400 active | AID 651785; in the data active means inhibition above about 49%;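 further: CHO-Ga16 host cells challenged with agonist PEA near its EC80; 0% = agonist at EC80 plus vehicle and 100% = vehicle with no agonist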
Ga16 ag counter – nonselective Ga16 agonism, counter-screen | 18% of 2,400 active | Ga16-expressing cells, calcium fluorescence, agonist counterscreen | AID 651953 | activation, % at 3 µM | shares compounds with TAAR1 antag; in the data active means activation above about 12%;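 further: 0% = vehicle wells and 100% = saturating stimulus response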
TAAR1 ag count – counter-screen for human TAAR1 antagonists: TAAR1 agonists | shares compounds with TAAR1 antag | hTAAR1 cell line, fluorescence activation, agonist mode | 2% of 2,400 active | AID 651955 | activation, % at 3 µM; in the data active means activation above about 37%;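 further: CHO cells stably expressing TAAR1 with calcium dye readout; 0% = DMSO vehicle and 100% = full agonist response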
An asterisk follows results filed as active; · = no result given. In the library only some 2.3% were active in any assay of this set; here they are far more common.

SMILES | TAAR1 antag | OXTR ag | OXTR potentiate | V1R ag counter | TAAR1 ag | nonsel antag count | TAAR1 antag conf | Ga16 ag counter | TAAR1 ag count
O=C(Nc1cccc(NC(=O)c2sc3ccccc3c2Cl)c1)c1ccco1 | 54.7* | -0.7 | -0.3 | -1.3 | 8.4 | 18.8 | 21.0 | 1.8 | -2.7
COc1ccc(NC(=O)N(C)[C@H]2C[C@H]3c4[nH]c5c(-c6ccccc6)cccc5c4CCN3C(=O)[C@H]2[C@H](C)O)cc1 | 69.2* | · | · | · | 15.5 | 41.2* | 53.0* | 8.0 | 5.7
CCOC(=O)C1CCCN(C(=O)c2cc(Nc3ccc(OC)cc3)nc3ccccc23)C1 (centres undefined) | 48.8* | 1.7 | -12.5 | 3.0 | 12.3 | 28.8* | 45.1 | 7.5 | 4.6
C[C@H](O)[C@@H]1CN2CCc3ccc(-c4ccc5c(c4)OCO5)cc3[C@@H]2C[C@@H]1N(C)Cc1cc(Cl)cc(Cl)c1 | -10.6 | · | · | · | 0.5 | · | · | · | ·
O=[N+]([O-])c1cc2c(cc1CN1CCN(CCOCCO)CC1)OCO2 | -5.3 | 1.3 | 5.5 | 1.6 | 3.2 | · | · | · | ·
O=C(CC(C(=O)c1ccccc1)c1ccccc1)c1ccccc1 (centres undefined) | 66.7* | · | · | · | 0.9 | 22.7* | 40.1 | 6.0 | 2.0
O=C(CCN1C(=O)/C(=C\c2ccccc2Cl)SC1=S)Nc1cccnc1 | 49.9* | 4.9 | -9.5 | 9.3 | 12.1 | 47.7* | 69.2* | 17.8* | 22.6
CC(C)Cn1c(SCC(=O)N2CCc3ccccc3C2)nc2cc(Cl)ccc2c1=O | 3.4 | -1.9 | -11.6 | 0.5 | 0.4 | · | · | · | ·
CC(/C=C(\NC(=O)c1ccccc1)C(=O)N=Nc1c(O)[nH]c2ccc(C)cc12)=C\c1ccccc1 | 64.8* | -0.8 | -12.8 | 0.6 | 11.2 | 20.3 | 47.0 | 7.0 | 5.4
N#CC(c1ccc(Cl)cc1)c1nc2ccccc2nc1C(F)(F)F (centres undefined) | 56.7* | -1.3 | -4.8 | -0.1 | -0.7 | 6.9 | 31.4 | 1.0 | -2.1
COc1ccc(-c2nn(-c3ccccc3)cc2C2CC(c3cccs3)=NN2C(=O)CCCC(=O)O)cc1 (centres undefined) | 1.3 | 7.5 | -12.4 | 7.3 | 7.6 | · | · | · | ·
O=C1CCCc2c1cc(C(=O)O)c(=O)n2-c1ccccc1 | 3.9 | -1.5 | -10.0 | -0.1 | 2.4 | · | · | · | ·
COc1ccc(NC(=O)Nc2cccc3ccccc23)c(OC)c1 | 59.4* | 0.9 | -8.7 | 1.2 | 23.6 | 18.5 | 42.4 | 3.2 | 4.2
C[C@]12CC[C@H]3C(=CCc4cc(O)ccc43)[C@@H]1CCC2=O | 83.4* | 6.3 | -5.1 | 3.7 | 16.4 | 35.1* | 59.3* | 11.7* | 13.0
CCn1ccnc1CN1CCN(CCC(C)C)C(CCO)C1 (centres undefined) | -0.4 | 0.1 | -8.6 | 1.8 | 3.0 | · | · | · | ·
COc1ccc(C(=O)NC(=S)NNC(=O)c2cccnc2)cc1 | -1.7 | -1.1 | -7.8 | -0.1 | -1.6 | · | · | · | ·
Cc1nn(CCCC(=O)NCCc2ccccc2)c(=O)c2nn(-c3ccccc3)c(C)c12 | -36.2 | -2.5 | -1.9 | 0.7 | -1.3 | · | · | · | ·
CN(C)CCCCOc1ccc(F)cc1 | 16.0 | 1.4 | 1.5 | 1.2 | 1.0 | · | · | · | ·
COc1ccc(C2CC(c3ccccc3)=NN2C(=O)COC(=O)CNC(=O)c2ccccc2)cc1 (centres undefined) | 66.7* | 8.8 | -12.5 | 5.3 | 32.0 | 43.0* | 54.3* | 21.8* | 37.0
C[C@H]1CN([C@@H](C)CO)C(=O)CCCn2cc(nn2)CO[C@@H]1CN(C)S(=O)(=O)c1ccccc1F | 11.8 | · | · | · | 1.3 | · | · | · | ·
CC12CCC3C(CCC4CC(O)CCC43C)C1CC(O)C2 (centres undefined) | 78.8* | · | · | · | 20.0 | 35.0* | 56.4* | 11.8* | 9.8
CCn1c(SC(C)C(=O)Nc2ccc3c(c2)OCCO3)nnc1C1CC1 (centres undefined) | 7.8 | -0.2 | -2.1 | 0.7 | 4.4 | · | · | · | ·
CC(C)Cc1cc(C(=O)N2CCCC(CO)(Cc3ccc(F)cc3F)C2)n[nH]1 (centres undefined) | 0.5 | 5.0 | -6.4 | 9.6 | 21.2 | · | · | · | ·
COc1ccc(-n2nc(C(=O)NCC(=O)Nc3cc(OC)c(OC)c(OC)c3)c3ccccc3c2=O)cc1Cl | 63.7* | -0.8 | -17.6 | -1.3 | 15.1 | 28.4* | 47.4 | 7.8 | 5.8
CCN(CC(=O)Nc1c(F)cccc1F)C(=O)CSc1ccccc1 | 96.9* | -0.2 | -11.4 | -1.0 | -2.0 | 3.1 | -2.8 | 5.0 | 10.5
SMILES | TAAR1 antag | OXTR ag | OXTR potentiate | V1R ag counter | TAAR1 ag | nonsel antag count | TAAR1 antag conf | Ga16 ag counter | TAAR1 ag count
O=C1COc2ccc(C(=O)COC(=O)CCSc3ccc(Cl)cc3)cc2N1 | 56.4* | 2.9 | -15.8 | 1.8 | 13.7 | 36.6* | 33.4 | 9.9 | 3.7
O=[N+]([O-])c1ccccc1CCO | -27.2 | · | · | · | 8.0 | · | · | · | ·
CCOC(=O)N/N=C/c1c(C)c(C(=O)c2ccc(F)cc2)n2ccccc12 | 67.8* | -3.1 | -3.0 | -1.9 | 1.7 | 22.0* | 43.8 | 3.3 | -1.1
O=S(=O)(Nc1ccncc1)c1cc(Cl)c(Cl)cc1Cl | -22.3 | 0.5 | 4.3 | 0.9 | 1.4 | · | · | · | ·
CC(=O)N1CCN(C(=O)c2cc(-c3cccc4ccccc34)nc3ccccc23)CC1 | 66.9* | 2.3 | 0.3 | 2.7 | 12.5 | 32.7* | 47.6 | 9.4 | 9.7
Cn1c(O)c(/C=C2\C=Nc3ccccc32)sc1=Nc1ccc(C(=O)O)cc1 | -2.4 | -0.5 | 0.0 | -0.1 | 1.0 | · | · | · | ·
CCc1ccc(NC(=O)CCC(=O)N2CCSc3ccccc32)cc1 | 58.7* | -2.6 | -5.9 | 1.6 | 6.0 | 24.8* | 40.3 | 5.8 | 4.4
O=C(NNC(=S)NC(=O)c1ccccc1[N+](=O)[O-])c1ccc(Cl)cc1Cl | -11.1 | 0.1 | 2.9 | 0.0 | 5.9 | · | · | · | ·
COc1ccc(CN2C[C@H](COCc3ccccc3)Oc3cccc(N4CCCC4)c3S2(=O)=O)cc1 | -29.9 | · | · | · | 1.3 | · | · | · | ·
Cc1cccc(C(C#N)c2nc3ccccc3nc2C(F)(F)F)c1 (centres undefined) | 79.9* | -1.7 | -20.6 | -1.0 | -1.1 | 5.2 | 82.8* | -0.4 | 6.5
Cc1nnc(SCC(=O)N2CCCC(C(=O)c3ccc(Cl)cc3)C2)o1 (centres undefined) | -15.6 | 1.8 | -4.1 | 0.2 | -0.8 | · | · | · | ·
C=CCC[C@@H](Cc1ccc(F)cc1)C(=O)OC[C@H](C)NC(=O)[C@H](CC=C)CC(=O)N(CCO)Cc1ccccc1 | 71.4* | 0.5 | -9.9 | -0.3 | 15.1 | 27.0* | 40.3 | 4.8 | 2.1
CC1CCN(CC(=O)N2CCCc3c2c(=O)oc2ccc(OCc4ccccc4)cc32)CC1 | 0.7 | -2.6 | 0.0 | 0.3 | 2.5 | · | · | · | ·
